Measurements as given in ChEMBL document CHEMBL5108049, “Development and Characterization of Type I, Type II, and Type III LIM-Kinase Chemical Probes” (J Med Chem, 2022).

Key:
N1E-115 = experiment: Inhibition of neurite outgrowth in BMP7 stimulated mouse N1E-115 cells transfected with siFMR1 preincubated for 12 hrs followed by BMP7 stimulation for 24 hrs; type: functional, cell-based; settings: dose 0.05-5 µM, time 36.0 hrs, DDE = dose-dependent effect
Outline: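 At 60 h, the medium was switched to 0.2% FBS containing inhibitor (0.05, 0.5 or 5 μM; DMSO stock) or DMSO for 12 h, then 10 ng/mL BMP7 was added for 24 h. The percentage of cells with neurites longer than one cell body was counted by microscopy, ≥100 cells per condition; mean + SD, N = 4.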

LIM domain kinase 1 [1] = biological target: T1, LIM domain kinase 1 (Homo sapiens, UniProt P53667); experiment: Binding affinity to recombinant LIMK1 (330 to 637 residues) (unknown origin) expressed in baculovirus infected insect cells assessed as change in melting temperature at 10 uM by differential scanning fluorimetry
Target sequence in this assay (P53667 whole entry, looked up, the tested form may be a part): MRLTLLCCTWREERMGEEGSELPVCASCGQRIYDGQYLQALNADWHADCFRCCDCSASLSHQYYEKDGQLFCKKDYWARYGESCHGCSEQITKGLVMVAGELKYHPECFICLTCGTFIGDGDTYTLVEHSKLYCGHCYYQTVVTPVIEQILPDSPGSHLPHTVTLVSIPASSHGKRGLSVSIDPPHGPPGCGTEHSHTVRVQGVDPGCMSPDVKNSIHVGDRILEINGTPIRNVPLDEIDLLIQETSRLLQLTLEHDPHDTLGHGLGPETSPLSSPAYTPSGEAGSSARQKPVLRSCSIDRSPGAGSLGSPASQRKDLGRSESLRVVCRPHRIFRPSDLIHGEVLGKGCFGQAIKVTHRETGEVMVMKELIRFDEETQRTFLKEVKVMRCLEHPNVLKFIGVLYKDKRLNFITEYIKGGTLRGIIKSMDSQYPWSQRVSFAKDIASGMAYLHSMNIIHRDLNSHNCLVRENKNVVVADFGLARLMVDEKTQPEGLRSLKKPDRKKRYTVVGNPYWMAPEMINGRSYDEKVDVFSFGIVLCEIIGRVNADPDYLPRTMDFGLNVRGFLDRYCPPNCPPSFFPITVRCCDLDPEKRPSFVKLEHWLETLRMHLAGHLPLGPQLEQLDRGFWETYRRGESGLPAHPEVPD

LIM domain kinase 2 [2] = biological target: T2, LIM domain kinase 2 (Homo sapiens, UniProt P53671); experiment: Binding affinity to recombinant LIMK2 (330 to 632 residues) (unknown origin) expressed in baculovirus infected insect cells assessed as change in melting temperature at 10 uM by differential scanning fluorimetry
Target sequence in this assay (P53671 whole entry, looked up, the tested form may be a part): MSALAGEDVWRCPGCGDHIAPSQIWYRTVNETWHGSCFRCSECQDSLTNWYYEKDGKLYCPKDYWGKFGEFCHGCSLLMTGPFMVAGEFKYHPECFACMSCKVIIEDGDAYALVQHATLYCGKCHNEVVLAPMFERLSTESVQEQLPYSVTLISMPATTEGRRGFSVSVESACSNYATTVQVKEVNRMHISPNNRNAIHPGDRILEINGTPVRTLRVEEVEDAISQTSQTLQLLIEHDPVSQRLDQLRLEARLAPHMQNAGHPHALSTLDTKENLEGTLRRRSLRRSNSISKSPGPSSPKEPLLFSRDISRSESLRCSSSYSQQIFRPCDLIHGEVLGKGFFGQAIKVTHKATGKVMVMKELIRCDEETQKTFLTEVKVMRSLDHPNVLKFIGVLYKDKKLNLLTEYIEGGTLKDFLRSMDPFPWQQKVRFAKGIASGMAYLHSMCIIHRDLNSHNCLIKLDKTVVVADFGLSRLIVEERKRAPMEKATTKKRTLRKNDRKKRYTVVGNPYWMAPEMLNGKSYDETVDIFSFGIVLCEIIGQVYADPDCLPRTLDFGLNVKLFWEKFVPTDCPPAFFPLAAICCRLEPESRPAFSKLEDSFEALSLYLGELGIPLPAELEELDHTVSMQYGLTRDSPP

LIM domain kinase 1 [3] = biological target: T1, LIM domain kinase 1; experiment: Inhibition of recombinant full length LIMK1 (330 to 637 residues) (unknown origin) expressed in HEK293T cells incubated for 2 hrs in presence of tracer K10 by NanoBRET assay; type: cell-based
Target sequence in this assay (P53667 whole entry, the tested form may be a part): as the sequence (P53667 whole entry, looked up, the tested form may be a part) above

LIM domain kinase 2 [4] = biological target: T2, LIM domain kinase 2; experiment: Inhibition of recombinant full length LIMK2 (330 to 632 residues) (unknown origin) expressed in HEK293T cells incubated for 2 hrs in presence of tracer K10 by NanoBRET assay; type: cell-based
Target sequence in this assay (P53671 whole entry, the tested form may be a part): as the sequence (P53671 whole entry, looked up, the tested form may be a part) above

| Compound | ΔTm (LIM domain kinase 1 [1]) [°C] | ΔTm (LIM domain kinase 2 [2]) [°C] | IC50 (LIM domain kinase 1 [3]) [nM] | IC50 (LIM domain kinase 2 [4]) [nM] | inhibition (N1E-115) |
| --- | --- | --- | --- | --- | --- |
| CC(C)C(=O)Nc1ncc(C(=O)NCCN(Cc2ccccc2)C(=O)c2ccc(S(=O)(=O)Nc3ccccc3)cc2)s1 |  |  |  |  | Dde |
| CCCCN(Cc1ccccc1)C(=O)c1ccc(S(=O)(=O)Nc2ccccc2)cc1 |  |  |  |  | Dde |
| O=C(c1ccc(S(=O)(=O)Nc2ccccc2)cc1)N(CCc1cn(Cc2ccccc2)nn1)Cc1ccccc1 | 6.8 | 12.3 | 472 | 121 |  |
| O=C(c1ccc(S(=O)(=O)Nc2ccccc2)cc1)N(CCc1ccccc1)Cc1ccccc1 | 8.6 |  | 251 | 92 |  |
| CC(C)C(=O)Nc1ncc(-c2cc(C(F)F)nn2-c2c(Cl)cccc2Cl)s1 |  |  |  |  | Dde |
| CN(CCc1ccccc1)C(=O)c1ccc(S(=O)(=O)Nc2ccccc2)cc1 | 1.3 | 3.2 |  |  |  |

Second part, led by results:

| ΔTm (LIM domain kinase 1 [1]) [°C] | ΔTm (LIM domain kinase 2 [2]) [°C] | IC50 (LIM domain kinase 1 [3]) [nM] | IC50 (LIM domain kinase 2 [4]) [nM] | Compound | inhibition (N1E-115) |
| --- | --- | --- | --- | --- | --- |
| 0.9 | 0.1 |  |  | CN(Cc1ccccc1)C(=O)c1ccc(S(=O)(=O)NCCc2ccccc2)cc1 |  |
| 0.9 |  |  |  | CN(Cc1ccccc1)C(=O)c1ccc(S(=O)(=O)Nc2cccc(Cl)c2)cc1 |  |
| 4.5 |  |  |  | CN(Cc1ccccc1)C(=O)c1ccc(S(=O)(=O)Nc2ccccc2)cc1 |  |
